The results in this text go back to ChEMBL document CHEMBL1124464, “Peripherally acting enkephalin analogues. 2. Polar tri- and tetrapeptides” (1989).

Holding throughout (assay type): functional
Assay [1] deals with Mus musculus. The experiment in a line: Antinociceptive activity of subcutaneously administered compound (1 mg) in phenyl-p-benzoquinone induced writhing mice. Put shortly:
(§1)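 Female CD1 mice (Charles River), groups of five to six, given vehicle or drug sc (10 mL kg-1) 30 min before ip phenyl-p-benzoquinone at 2.5 mg kg-1 (10 mL kg-1). Writhes were counted for 2.5 min from 10 min post-irritant. ED50, the dose giving a 50% reduction in writhes relative to vehicle, was obtained by linear regression.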

For assay [2], the system named is Mus musculus. The experiment in a line: Antinociceptive activity of perorally administered compound (20 mg) in phenyl-p-benzoquinone induced writhing mice. Put shortly:
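Female CD1 mice (Charles River), groups of five to six, dosed orally by blunt intragastric needle (10 mL kg-1) 30 min before ip PBQ at 2.5 mg kg-1. Abdominal constrictions/hind-limb extensions were counted over 2.5 min starting 10 min after PBQ. ED50 is the dose halving writhes versus vehicle, estimated by linear regression.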

Assay [3] deals with Mus musculus. The experiment in a line: (§2) Antinociceptive activity of subcutaneously administered compound (10 mg) in phenyl-p-benzoquinone induced writhing mice. Put shortly: as §1
Assay [4] is filed under the species Cavia porcellus. Description: Inhibition of electrically induced contractions on the guinea pig ileum. As to conditions: read-out: ED50 (the source's name). Put shortly: (§3)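 Guinea pig ileum contractions evoked by coaxial stimulation at 0.1 Hz, 0.5-ms pulses, supramaximal voltage, recorded isometrically; dose-response curves built with 15-min washout between doses.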

The test system of assay [5] is Mus musculus. Description: Antinociceptive activity of subcutaneously administered compound in acetic acid (AA) induced writhing mice. As to conditions: sc. Put shortly:
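Male TFW mice, groups of five to six, given drug subcutaneously (10 mL kg-1), then ip acetic acid 0.6% at 25 mL kg-1. Writhes counted for 5 min beginning 15 min after acetic acid. ED50 = dose reducing writhes 50% versus vehicle, by linear regression.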

For assay [6], the system named is Mus musculus. Description: Antinociceptive activity in the hot plate test (central activity) in rodents, when compound administered subcutaneously at 50 mg. Put shortly:
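Male CFLP mice (Hacking and Churchill), groups of five to six, dosed sc at 10 mL kg-1 and placed on a copper surface held at 55 °C. Signs of discomfort (paw licking/shaking, jumping) were scored, with a 30-s cut-off. ED50 is the dose doubling response latency versus vehicle, estimated by parallel-line probit analysis.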

Assay [7] relates to Mus musculus. The assay is described as §2. Put shortly: (§4)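 Groups of five to six female CD1 mice given drug subcutaneously (10 mL kg-1) 30 min before ip phenyl-p-benzoquinone 2.5 mg kg-1. Writhes (abdominal constrictions/hind-limb extensions) counted over 2.5 min from 10 min post-PBQ. ED50, the dose giving 50% fewer writhes than vehicle, from linear regression.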
This is another data set of the same source.

Assay [8] has as its system Mus musculus. Description: Antinociceptive activity of perorally administered compound (50 mg) in phenyl-p-benzoquinone induced writhing mice. Put shortly:
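Female CD1 mice, groups of five to six, dosed orally by blunt intragastric needle (10 mL kg-1) 30 min before ip phenyl-p-benzoquinone 2.5 mg kg-1. Abdominal constrictions/hind-limb extensions counted over 2.5 min starting 10 min after PBQ. ED50 = dose halving writhes versus vehicle, by linear regression.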

Assay [9] is filed under the species Mus musculus. Description: Dose ratio in the presence and absence of the peripheral opioid antagonist in N-methyl-nalorphine in AA writhing mice. Put shortly:
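Acetic acid (0.6%, ip) writhing in male TFW mice; N-methylnalorphine 11.5 mg kg-1 ip 20 min before subcutaneous agonist. Writhes counted 5 min from 15 min post-irritant. Dose ratio taken as the shift between parallel regression lines with and without antagonist.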

The subject of assay [10] is Cavia porcellus. Description: Inhibition of electrically induced contractions on the guinea pig ileum at […] after dosing. Put shortly: as §3
Assay [11] concerns Mus musculus. Description: Antinociceptive activity of subcutaneously administered compound (10) in phenyl-p-benzoquinone induced writhing mice. Put shortly:
as §4

Consider `CC(=O)O.CCN(CCc1ccc2ccccc2c1)C(=O)CNC(=O)[C@@H](CCCN=C(N)N)NC(=O)[C@H](Cc1ccc(O)cc1)N=C(N)N`, for which the Inhibition is on record as 11% with Mus musculus [1] and 0% with Mus musculus [2].

With `CC(=O)O.CCN(CCc1ccccc1C(F)(F)F)C(=O)CNC(=O)[C@@H](CCCN=C(N)N)NC(=O)[C@H](Cc1ccc(O)cc1)N=C(N)N`, the Inhibition amounted to 0% in the assay with Mus musculus [2] and 40% in the assay on Mus musculus [3]. Moreover, the EC50 in the assay listed under Cavia porcellus [4] stood at 28.4 nM.

As for `CC(=O)O.CCN(Cc1ccc([N+](=O)[O-])cc1)C(=O)CNC(=O)[C@@H](CCCN=C(N)N)NC(=O)[C@@H](N)Cc1ccc(O)cc1`, the 50% effect level in the assay with Mus musculus [5] (ED50) was put at a dose of 0.02 mg/kg. Besides, the Inhibition in the assay with Mus musculus [6], in the assay with Mus musculus [7] and in the assay on Mus musculus [8] was 0% each time. Besides, the EC50 in the assay filed under Cavia porcellus [4] came to 9.7 nM. Further, the Ratio in the assay listed under Mus musculus [9] stood at 2.8.

Turning to `CC(=O)O.CCN(CCNC(=O)[C@@H](CCCN=C(N)N)NC(=O)[C@@H](N)Cc1ccc(O)cc1)CCc1ccc([N+](=O)[O-])cc1`, the Inhibition in the assay on Cavia porcellus [10] worked out at 25%.

Consider `CC(=O)O.CCN(CCc1ccccc1C(F)(F)F)C(=O)CNC(=O)[C@@H](CCCN=C(N)N)NC(=O)[C@@H](N)Cc1ccc(O)cc1`, for which the Inhibition with Mus musculus [2] is listed as 0%; in the assay with Mus musculus [11], 33%. Besides, the EC50 in the assay filed under Cavia porcellus [4] was 72.1 nM.
